28 molecules from publication PMC11827156 (Malaria Journal, 2025) can be followed below.

Read-outs that look alike come from different tables or passages of the source.

Holding throughout (type): cell-based, Plasmodium falciparum
The test system of experiment [1] is P. falciparum 3D7. The conditions noted are these: 48 h; for effect on parasitaemia compared with the control: 2.5 nM compound alone.
The test system of experiment [2] is P. falciparum 3D7. The conditions noted are these: 72 h; for IC50: asynchronous culture, 0.0019–2 µM, ± standard error of the mean; for reduction of P. falciparum parasitaemia by 50%: at the concentrations tested (0.0019–2 µM).
Experiment [3] has as its system P. falciparum 3D7. The experiment is described as follows: Competition of TCAMS compounds. To be noted: for effect on the increase in parasitaemia promoted by melatonin: 2.5 nM compound with 100 nM melatonin; for effect on the increase in parasitaemia promoted by melatonin / effect on the increase in parasitaemia promoted by serotonin: 48 h; for effect on the increase in parasitaemia promoted by serotonin: 2.5 nM compound with 250 nM serotonin; for classification on the serotonin/melatonin pathway in the parasite: from effects in presence and absence of serotonin or melatonin. In short, it runs like this: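 Asynchronous P. falciparum 3D7 cultures (1% parasitaemia, 2% haematocrit) were given 2.5 nM test compound with or without 250 nM serotonin or 100 nM melatonin. Incubation was 48 h at 37 °C under mixed gas, with a DMSO solvent control. Cells were stained with SYBR Green-I (1:10,000) and MitoTracker Deep Red (50 nM) for 20 min at 37 °C, then parasitaemia was read by flow cytometry. Survival is relative to solvent; triplicate, 3 independent experiments.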

Setting [4] is: read-out: IC50 (nM) 3D7, Table 1.
[5] abbreviates: Plasmodium falciparum, 3D7, 72 h, read-out: IC50 (nM) 3D7, Table 1.

`COc1ccc2[nH]cc(CCNC(C)=O)c2c1` [Melatonin, melatonin, reference compound]: in the experiment with P. falciparum 3D7 [1] (100 nM), the “increase of P. falciparum parasitaemia compared with the control” value came to 15.05%.

Consider `NCCc1c[nH]c2ccc(O)cc12` [Serotonin, serotonin, reference compound], for which the “increase of P. falciparum parasitaemia compared with the control” value in the experiment on P. falciparum 3D7 [1] (250 nM) is reported as 11.86%.

In the case of `COc1ccc(CN2C(=S)N(Cc3ccccc3)C(=O)C2CC(=O)Nc2ccccc2)cc1OC` (stereo not shown) [TCMDC-123874, COc1ccc(CN2C(CC(= O)Nc3ccccc3)C(= O)N(Cc3ccccc3)C2 = S)cc1OC], the IC50 with P. falciparum 3D7 [2] (setting [4]) stood at 759 ± 131 nM.

On to `Brc1ccc(Nc2nc(NCc3ccccc3)c3ccccc3n2)cc1` [TCMDC-124574, Brc1ccc(Nc2nc(NCc3ccccc3)c3ccccc3n2)cc1], for which the IC50 in the experiment on P. falciparum 3D7 [2] (setting [5]) amounted to 619 ± 213 nM.

As for `COc1ccc(C2CC(=O)C3=C(C2)NC(C)=C(C(=O)OC(C)C)C3c2cccc(O)c2)cc1OC` (stereo not shown) [TCMDC-125636, COc1ccc(cc1OC)C1CC(= O)C2 = C(C1)NC(C) = C(C2c1cccc(O)c1)C(= O)OC(C)C], the IC50 with P. falciparum 3D7 [2] (setting [4]) came to 80.2 ± 18.9 nM.

Consider `CCCCCC(C)C(C)c1cc(O)c2c(c1)OC(C)(C)CC2(O)c1ccnn1C` (stereo not shown) [TCMDC-131795, CCCCCC(C)C(C)c1cc(O)c2c(OC(C)(C)CC2(O)c2ccnn2C)c1], for which the IC50 in the experiment on P. falciparum 3D7 [2] (setting [5]) stood at 909 ± 65.1 nM.

Consider `O=C1CCCN1CCCNCc1ccc(-c2ccc(-c3nc4cc(C(F)(F)F)ccc4[nH]3)s2)cc1` [TCMDC-132764, OC(= O)C(F)(F)F.FC(F)(F)c1ccc2[nH]c(nc2c1)-c1ccc(s1)-c1ccc(CNCCCN2CCCC2 = O)cc1], for which the IC50 in the experiment with P. falciparum 3D7 [2] (setting [4]) turned out to be 259 ± 49.4 nM.

As for `Fc1ccc2[nH]c(-c3cccc(-c4ccc(CN5CCN(c6ccncc6)CC5)cc4)c3)nc2c1` [TCMDC-132918, OC(= O)C(F)(F)F.Fc1ccc2[nH]c(nc2c1)-c1cccc(c1)-c1ccc(CN2CCN(CC2)c2ccncc2)cc1], the IC50 in the experiment on P. falciparum 3D7 [2] (setting [4]) is 68.4 ± 6.93 nM.

Take `Cn1nccc1C(=O)NCCNCc1ccc(-c2ccc(-c3nc4cc(C(F)(F)F)ccc4[nH]3)s2)cc1` [TCMDC-133018, OC(= O)C(F)(F)F.Cn1nccc1C(= O)NCCNCc1ccc(cc1)-c1ccc(s1)-c1nc2cc(ccc2[nH]1)C(F)(F)F]: in the experiment on P. falciparum 3D7 [2] (setting [4]), the IC50 is 284 ± 125 nM.

`Clc1ccc2nccc(N3CCC(CN4CCC(c5c[nH]c6ccccc56)CC4)CC3)c2c1` [TCMDC-134281, OC(= O)C(F)(F)F.Clc1ccc2nccc(N3CCC(CN4CCC(CC4)c4c[nH]c5ccccc45)CC3)c2c1]: the IC50 in the experiment on P. falciparum 3D7 [2] (setting [4]) was 72.9 ± 10 nM.

In the case of `COc1ccc(NC(=O)[C@H](CC(C)C)Nc2cc(C)nc(NCCc3ccccc3)n2)cc1` [TCMDC-134778, OC(= O)C(F)(F)F.COc1ccc(NC(= O)[C@H](CC(C)C)Nc2cc(C)nc(NCCc3ccccc3)n2)cc1], in the experiment on P. falciparum 3D7 [2] (setting [4]), the IC50 was 497 ± 99.5 nM.

On to `COc1cc2nc(NCCc3ccccc3)nc(NCCCc3ccccc3)c2cc1OC` [TCMDC-135301, COc1cc2nc(NCCc3ccccc3)nc(NCCCc3ccccc3)c2cc1OC], for which the IC50 in the experiment with P. falciparum 3D7 [2] (setting [5]) came out at 434 ± 81.2 nM. The “effect on parasitaemia compared with the control” value in the experiment on P. falciparum 3D7 [1] is on record as “induced a significant increase in parasitaemia”. In the experiment on P. falciparum 3D7 [1] (2.5 nM), this molecule gave an increase in parasitaemia of 9.69%. Besides, in the experiment with P. falciparum 3D7 [3], the “effect on the increase in parasitaemia promoted by melatonin” value (shortened to “effect on the increase … by melatonin”) is “able to inhibit the increase in parasitaemia partially” and the “effect on the increase in parasitaemia promoted by serotonin” value (“effect on the increase … by serotonin” for short) was “unable to prevent the effect of the neurotransmitter on P. falciparum parasitaemia”.

For `O=C(c1ccc(F)cc1)N1CCOC(CCN2CCC(c3ccccc3)CC2)(c2ccc(Cl)c(Cl)c2)C1` (stereo not shown) [TCMDC-135334, Fc1ccc(cc1)C(= O)N1CCOC(CCN2CCC(CC2)c2ccccc2)(C1)c1ccc(Cl)c(Cl)c1], the “reduction of P. falciparum parasitaemia by 50%” value with P. falciparum 3D7 [2] is given as “could not reduce P. falciparum parasitaemia by 50%”.

As to `COc1cc(NC(=O)N2CCOC(CCN3CCC4(CCc5ccccc54)CC3)(c3ccc(Cl)c(Cl)c3)C2)cc(OC)c1` (stereo not shown) [TCMDC-135338, COc1cc(NC(= O)N2CCOC(CCN3CCC4(CCc5ccccc45)CC3)(C2)c2ccc(Cl)c(Cl)c2)cc(OC)c1], the IC50 with P. falciparum 3D7 [2] (setting [4]) is 442 ± 78.8 nM.

Turning to `CCOc1ccc(C(=O)N2CCOC(CCN3CCC(c4ccccc4)CC3)(c3ccc(Cl)c(Cl)c3)C2)cc1` (stereo not shown) [TCMDC-135344, CCOc1ccc(cc1)C(= O)N1CCOC(CCN2CCC(CC2)c2ccccc2)(C1)c1ccc(Cl)c(Cl)c1], the IC50 in the experiment with P. falciparum 3D7 [2] (setting [4]) came out at 462 ± 185 nM.

With `COc1cc(NC(=O)N2CCOC(CCN3CCC4(CCc5ccccc54)CC3)(c3ccc(Cl)c(Cl)c3)C2)cc(OC)c1OC` (stereo not shown) [TCMDC-135346, COc1cc(NC(= O)N2CCOC(CCN3CCC4(CCc5ccccc45)CC3)(C2)c2ccc(Cl)c(Cl)c2)cc(OC)c1OC], in the experiment with P. falciparum 3D7 [2] (setting [4]), the IC50 amounted to 75.5 ± 18.2 nM.

In the case of `COc1cc2nc(NCCc3ccccc3)nc(N(C)Cc3ccccc3)c2cc1OC` [TCMDC-135385, COc1cc2nc(NCCc3ccccc3)nc(N(C)Cc3ccccc3)c2cc1OC], in the experiment with P. falciparum 3D7 [2] (setting [5]), the IC50 worked out at 1210 ± 315 nM. Also, the “effect on parasitaemia compared with the control” value in the experiment on P. falciparum 3D7 [1] is recorded as “induced a significant increase in parasitaemia”. For the same molecule, in the experiment on P. falciparum 3D7 [3], the “effect on the increase … by melatonin” value is “unable to block their effects on the erythrocyte cycle” and the “effect on the increase … by serotonin” value was “unable to prevent the effect of the neurotransmitter on P. falciparum parasitaemia”.

`COc1cc2nc(NCCc3ccccc3)nc(NCc3cc(C)no3)c2cc1OC` [TCMDC-135435, COc1cc2nc(NCCc3ccccc3)nc(NCc3cc(C)no3)c2cc1OC]: the IC50 in the experiment with P. falciparum 3D7 [2] (setting [5]) worked out at 734 ± 162 nM. The “effect on parasitaemia compared with the control” value in the experiment with P. falciparum 3D7 [1] is on record as “did not significantly affect parasitaemia compared with the control”. In the experiment on P. falciparum 3D7 [3], the “effect on the increase … by melatonin” value was “able to inhibit the increase in parasitaemia partially” and the “effect on the increase … by serotonin” value is given as “unable to prevent the effect of the neurotransmitter on P. falciparum parasitaemia”.

With `COc1cc2nc(NCCc3ccccc3)nc(NCc3cnn(C)c3C)c2cc1OC` [TCMDC-135459, COc1cc2nc(NCCc3ccccc3)nc(NCc3cnn(C)c3C)c2cc1OC], the IC50 in the experiment on P. falciparum 3D7 [2] (setting [5]) was 287 ± 24.2 nM. For the same molecule, in the experiment with P. falciparum 3D7 [1], the “effect on parasitaemia compared with the control” value is “induced a significant increase in parasitaemia”. Besides, in the experiment on P. falciparum 3D7 [3], the “effect on the increase … by melatonin” value is recorded as “unable to block their effects on the erythrocyte cycle” and the “effect on the increase … by serotonin” value is listed as “unable to prevent the effect of the neurotransmitter on P. falciparum parasitaemia”.

Take `COc1ccc2ncc(F)c([C@H](O)CN3CCC(NCc4ccc5c(c4)NC(=O)CO5)CC3)c2c1` [TCMDC-135829, Cl.COc1ccc2ncc(F)c([C@H](O)CN3CCC(CC3)NCc3ccc4OCC(= O)Nc4c3)c2c1]: the concentration for half-maximal inhibition (IC50) with P. falciparum 3D7 [2] (setting [4]) was 336 ± 176 nM.

As to `Cc1cc(NC(=O)NCCN2CCC(NC(=O)c3ccc(Cl)cc3)CC2)c2ccccc2n1` [TCMDC-136171, Cc1cc(NC(= O)NCCN2CCC(CC2)NC(= O)c2ccc(Cl)cc2)c2ccccc2n1], the IC50 with P. falciparum 3D7 [2] (setting [4]) was 110 ± 46.2 nM.

Regarding `CCN(CCNc1nc(NCCc2cnc[nH]2)nc(N(CCC#N)Cc2ccccc2)n1)c1cccc(C)c1` [TCMDC-139258, CCN(CCNc1nc(NCCc2cnc[nH]2)nc(n1)N(CCC#N)Cc1ccccc1)c1cccc(C)c1], the IC50 in the experiment with P. falciparum 3D7 [2] (setting [5]) came to 216 ± 15.4 nM.

For the molecule `COc1cc(C)nc2ccc(NC(=O)c3ccc(C(=O)Nc4ccc5nc(C)cc(OC)c5c4)cc3)cc12` [TCMDC-139502, COc1cc(C)nc2ccc(NC(= O)c3ccc(cc3)C(= O)Nc3ccc4nc(C)cc(OC)c4c3)cc12], the IC50 with P. falciparum 3D7 [2] (setting [4]) was determined as 98.2 ± 25.1 nM.

For `O=C(/C=C/c1ccc(Cl)c(Cl)c1)Nc1cccc(CN2CCC(c3c[nH]c4ccc(O)cc34)CC2)c1` [TCMDC-139634, Oc1ccc2[nH]cc(C3CCN(Cc4cccc(NC(= O)\C = C\c5ccc(Cl)c(Cl)c5)c4)CC3)c2c1], the IC50 with P. falciparum 3D7 [2] (setting [4]) was 346 ± 47.5 nM. Moreover, in the experiment on P. falciparum 3D7 [1], the “effect on parasitaemia compared with the control” value was “induced a significant increase in parasitaemia”. Moreover, in the experiment with P. falciparum 3D7 [3], the “effect on the increase … by melatonin” value is listed as “could inhibit the increase in parasitaemia promoted by melatonin thoroughly”, the “effect on the increase … by serotonin” value is “able to inhibit the increase in parasitaemia” and the “classification on the serotonin/melatonin pathway in the parasite” value is recorded as “potential partial agonists of this pathway in the parasite”.

Take `O=C(/C=C/c1ccc(Cl)c(Cl)c1)N1CCC(CN2CCC(c3c[nH]c4ccc(O)cc34)CC2)CC1` [TCMDC-139786, Oc1ccc2[nH]cc(C3CCN(CC4CCN(CC4)C(= O)\C = C\c4ccc(Cl)c(Cl)c4)CC3)c2c1]: the IC50 in the experiment with P. falciparum 3D7 [2] (setting [4]) came out at 138 ± 23.9 nM. In addition, the “effect on parasitaemia compared with the control” value with P. falciparum 3D7 [1] is listed as “induced a significant increase in parasitaemia”. Moreover, in the experiment on P. falciparum 3D7 [3], the “effect on the increase … by melatonin” value is reported as “could inhibit the increase in parasitaemia promoted by melatonin thoroughly”, the “effect on the increase … by serotonin” value is recorded as “partially inhibited the increase in parasitaemia promoted by serotonin” and the “classification on the serotonin/melatonin pathway in the parasite” value is “potential partial agonists of this pathway in the parasite”.

With `O=C(NC1CCC(CN2CCC(c3c[nH]c4ccccc34)CC2)CC1)c1cc(-c2ccc(F)cc2F)ccc1O` (stereo not shown) [TCMDC-139894, Oc1ccc(cc1C(= O)NC1CCC(CN2CCC(CC2)c2c[nH]c3ccccc23)CC1)-c1ccc(F)cc1F], the “reduction of P. falciparum parasitaemia by 50%” value in the experiment with P. falciparum 3D7 [2] was “could not reduce P. falciparum parasitaemia by 50%”.

For `O=C(Nc1ccccc1)N(Cc1cccc(-c2cccc(CNCc3ccc4c(c3)OCO4)c2)c1)C1CCN(Cc2ccccc2)CC1` [TCMDC-140590, OC(= O)C(F)(F)F.O = C(Nc1ccccc1)N(Cc1cccc(c1)c1cccc(CNCc2ccc3OCOc3c2)c1)C1CCN(Cc2ccccc2)CC1], in the experiment on P. falciparum 3D7 [2] (setting [4]), the concentration for half-maximal inhibition (IC50) was 285 ± 144 nM.

As to `CC[C@H](NC(=O)c1c(CC2CCN(CC(C)=O)CC2)c(-c2ccccc2)nc2ccccc12)c1ccccc1` [TCMDC-141946, CC[C@H](NC(= O)c1c(CC2CCN(CC(C) = O)CC2)c(nc2ccccc12)-c1ccccc1)c1ccccc1], the half-maximal inhibitory concentration (IC50) in the experiment on P. falciparum 3D7 [2] (setting [4]) is 215 ± 27.9 nM.
